Here are results for 27 compounds from ChEMBL document CHEMBL1145162, “6-aryl-8H-indeno[1,2-d]thiazol-2-ylamines: A1 adenosine receptor agonist allosteric enhancers having improved potency” (J Med Chem, 2005).

For assay [1], the target named is T1, Adenosine receptor A1 (Homo sapiens) (UniProt P30542).
T1 sequence (whole entry): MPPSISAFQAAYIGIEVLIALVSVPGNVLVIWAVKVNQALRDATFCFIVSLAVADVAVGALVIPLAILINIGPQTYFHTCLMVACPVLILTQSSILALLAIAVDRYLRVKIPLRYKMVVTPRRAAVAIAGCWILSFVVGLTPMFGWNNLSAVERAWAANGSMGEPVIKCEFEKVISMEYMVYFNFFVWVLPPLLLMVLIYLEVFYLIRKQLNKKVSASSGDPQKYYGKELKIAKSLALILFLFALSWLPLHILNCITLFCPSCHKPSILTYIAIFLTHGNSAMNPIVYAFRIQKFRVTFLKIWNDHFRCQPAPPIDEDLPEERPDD
In words: Allosteric enhancer activity against adenosine A1 receptor.

Assay [2] concerns the target T2, Adenosine receptor A3 (Homo sapiens) (UniProt P0DMS8).
T2 sequence (whole entry): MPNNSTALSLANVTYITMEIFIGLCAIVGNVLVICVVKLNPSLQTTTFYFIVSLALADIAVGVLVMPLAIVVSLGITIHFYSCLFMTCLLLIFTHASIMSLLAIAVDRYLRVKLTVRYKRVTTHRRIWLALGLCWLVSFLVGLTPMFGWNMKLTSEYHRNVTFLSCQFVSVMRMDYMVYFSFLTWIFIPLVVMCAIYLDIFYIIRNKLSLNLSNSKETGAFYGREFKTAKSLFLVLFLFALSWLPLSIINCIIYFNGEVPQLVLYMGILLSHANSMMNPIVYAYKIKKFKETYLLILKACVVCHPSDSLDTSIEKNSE
In words: In vitro allosteric enhancer (AE) activity for adenosine A3 receptor at 50 uM.

In assay [3] the target is Adenosine receptor A2a (Homo sapiens) (UniProt P29274). In words: In vitro allosteric enhancer (AE) activity for adenosine A2A receptor at 50 uM.
Assay [4] concerns the target T1, Adenosine receptor A1 (Homo sapiens). In words: In vitro allosteric enhancer (AE) activity for adenosine A1 receptor at 50 uM. In short, it runs like this: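 Single-point screen on membranes from CHO-K1 cells stably expressing hA1AR. Candidate enhancer was added at 50 μM final for 5 min. Dissociation was then started with 8-cyclopentyltheophylline plus GTPγS and run 10 min. Score = % specific agonist binding remaining; two to three assays, each in triplicate.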

For assay [5], the target named is T3, Adenosine receptor A1 (Homo sapiens, UniProt P30542).
T3 sequence (P30542 whole entry): T1 sequence (whole entry)
In words: Antagonist activity against adenosine A1 receptor. Type of assay: functional. The arrangement: concentration or dose not given beside the values. In short, it runs like this:
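Equilibrium binding on CHO-K1 hA1AR membranes (15 μg) in 10 mM HEPES pH 7.4, 1 mM EDTA, 1 U/mL adenosine deaminase, 4 nM [3H]CPX. Mixed with an equal volume of 200 μM enhancer in HEPES–10% DMSO; 200 μM NECA for nonspecific binding. Incubated 3 h at room temperature, then filtered.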

The target of assay [6] is T1, Adenosine receptor A1 (Homo sapiens). In words: In vitro allosteric enhancer (AE) activity for adenosine A1 receptor maximal score from curve fitting.

Bounds are passed on as bounds.

Adenosine receptor A2a (Homo sapiens), sequence (P29274 whole entry): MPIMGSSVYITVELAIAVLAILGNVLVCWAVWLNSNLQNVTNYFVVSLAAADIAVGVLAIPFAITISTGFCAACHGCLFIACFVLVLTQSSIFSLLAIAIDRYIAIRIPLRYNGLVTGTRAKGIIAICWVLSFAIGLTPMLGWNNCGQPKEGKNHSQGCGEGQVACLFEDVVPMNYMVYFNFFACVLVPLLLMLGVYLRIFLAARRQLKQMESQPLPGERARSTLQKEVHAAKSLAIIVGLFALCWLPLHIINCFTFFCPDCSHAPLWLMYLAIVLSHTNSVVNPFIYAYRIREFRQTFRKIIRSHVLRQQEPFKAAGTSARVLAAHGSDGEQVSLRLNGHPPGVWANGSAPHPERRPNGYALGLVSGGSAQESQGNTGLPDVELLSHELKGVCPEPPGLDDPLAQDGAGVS

One may read the EC50 as the concentration at which the effect is half-maximal. For orientation: Inhibition means the percentage by which the read-out fell short of the control. For the compound `Nc1nc2c(s1)Cc1cc(-c3ccccc3Cl)ccc1-2`, the EC50 in assay [1] was over 10 µM. The Alloste ic enhan er (AE) in assay [2] came out at 0%; in assay [3], 0%; in assay [4], 36.7%. The compound further had an Inhibition in assay [5] of over 10%.
In the case of `Nc1nc2c(s1)Cc1cc(-c3cccc(O)c3)ccc1-2`, the EC50 in assay [1] was over 10 µM. Besides, the Alloste ic enhan er (AE) is 1% in assay [2], 0% in assay [3] and 10% in assay [4]. In addition, the Inhibition in assay [5] was 36.7%.
As for `Cc1sc(N)c(C(=O)c2cccc(C(F)(F)F)c2)c1C`, the EC50 in assay [1] is over 10 µM. For the same compound, the Alloste ic enhan er (AE) came out at 5% in assay [2], 0% in assay [3] and 20% in assay [4].
Consider `COc1cc(-c2ccc3c(c2)Cc2sc(N)nc2-3)cc(OC)c1OC`, for which, in assay [1], the concentration giving a half-maximal response (EC50) is over 10 µM. For the same compound, the values for the Alloste ic enhan er (AE) in assay [2], in assay [3] and in assay [4] were 0.8%, 0% and 23.3%, respectively. This compound also returned an Inhibition in assay [5] of 11.8%.
Consider `Nc1nc2c(s1)Cc1cc(-c3cc4ccccc4o3)ccc1-2`, for which the figures for the Alloste ic enhan er (AE) in assay [2], in assay [3] and in assay [4] were 11.9%, 0.8% and 51%, respectively.
Regarding `Nc1nc2c(s1)Cc1cc(-c3cccc([N+](=O)[O-])c3)ccc1-2`, the EC50 in assay [1] is over 10 µM. Besides, the Alloste ic enhan er (AE) worked out at 0% in assay [2], 0% in assay [3] and 13% in assay [4]. Also, in assay [5], the Inhibition amounted to 8.3%.
As to `Cc1ccc(-c2ccc3c(c2)Cc2sc(N)nc2-3)cc1C`, the 50% effective concentration (EC50) in assay [1] is over 10 µM. For the same compound, the Alloste ic enhan er (AE) in assay [2] is 0%; in assay [3], 0%; in assay [4], 52%. This compound also showed an Inhibition in assay [5] of 30.1%.
Take `Nc1nc2c(s1)Cc1cc(-c3ccc(O)cc3)ccc1-2`: in assay [1], the half-maximal effective concentration (EC50) was over 10 µM. Also, the figures for the Alloste ic enhan er (AE) in assay [2], in assay [3] and in assay [4] were 1%, 0% and 4%, respectively. Further, in assay [5], the Inhibition was found to be 36.7%.
Consider `Nc1nc2c(s1)Cc1cc(-c3ccccc3[N+](=O)[O-])ccc1-2`, for which the EC50 in assay [1] amounted to 6.3 µM. The Alloste ic enhan er (AE) in assay [2] worked out at 0%; in assay [3], 0%; in assay [4], 40.1%. Also, the Inhibition in assay [5] came to 8.3%. The Allosteric enhancer (AE) in assay [6] was 49.7%.
As for `Nc1nc2c(s1)Cc1cc(-c3ccccc3)ccc1-2`, in assay [1], the 50% effective concentration (EC50) is over 10 µM. Also, the Alloste ic enhan er (AE) in assay [2] turned out to be 1.6%; in assay [3], 0%; in assay [4] it was 8.2%. The compound further yielded an Inhibition in assay [5] of over 10%.
The matching figures for `COc1ccc(-c2ccc3c(c2)Cc2sc(N)nc2-3)c(OC)c1`: over 10 µM, 1.9%, 0%, 73% and 16%.
Regarding `Nc1nc2c(s1)Cc1cc(-c3ccc(F)cc3)ccc1-2`, in assay [1], the EC50 is over 10 µM. Further, the Alloste ic enhan er (AE) in assay [2] is 11.8%; in assay [3] it was 0%; in assay [4], 54.4%. In addition, the Inhibition in assay [5] is over 10%.
For `COc1cccc(-c2ccc3c(c2)Cc2sc(N)nc2-3)c1`, in that order: over 10 µM, 1.8%, 0%, 64% and 19.3%.
For the compound `Nc1nc2c(s1)Cc1cc(-c3ccc(Cl)c(Cl)c3)ccc1-2`, in assay [1], the EC50 was over 10 µM. In addition, the values for the Alloste ic enhan er (AE) in assay [2], in assay [3] and in assay [4] were 0%, 0% and 45.3%, respectively. This compound gave an Inhibition in assay [5] of 8%. For the same compound, in assay [6], the Allosteric enhancer (AE) came to 22.6%.
In the case of `Nc1nc2c(s1)Cc1cc(-c3cccc(F)c3)ccc1-2`, the EC50 in assay [1] was over 10 µM. The values for the Alloste ic enhan er (AE) in assay [2], in assay [3] and in assay [4] were 3.6%, 0% and 42.8%, respectively. Moreover, in assay [5], the Inhibition is over 10%.
`Nc1nc2c(s1)Cc1cc(-c3cccs3)ccc1-2`: the Alloste ic enhan er (AE) in assay [2] was determined as 1.8%; in assay [3], 0%; in assay [4] it was 32%.
Regarding `COc1ccc(-c2ccc3c(c2)Cc2sc(N)nc2-3)c(OC)c1OC`, in assay [1], the EC50 was over 10 µM. Besides, the Alloste ic enhan er (AE) in assay [2] stood at 0%; in assay [3] it was 0.3%; in assay [4] it was 64.5%. This compound also returned an Inhibition in assay [5] of 18%.
Take `COc1ccccc1-c1ccc2c(c1)Cc1sc(N)nc1-2`: the EC50 in assay [1] was over 10 µM. Besides, the Alloste ic enhan er (AE) in assay [2] was determined as 1%; in assay [3], 0%; in assay [4], 38%. In assay [5], this compound had an Inhibition of 43.5%.
As for `COc1ccc2cc(-c3ccc4c(c3)Cc3sc(N)nc3-4)ccc2c1`, the Alloste ic enhan er (AE) stood at 0% in assay [2], 0% in assay [3] and 24.4% in assay [4].
Turning to `Nc1nc2c(s1)Cc1cc(-c3cccc(Cl)c3)ccc1-2`, in assay [1], the EC50 was over 10 µM. Besides, the figures for the Alloste ic enhan er (AE) in assay [2], in assay [3] and in assay [4] were 1%, 0% and 22.7%, respectively. Also, the Inhibition in assay [5] is over 10%.
The matching figures for `Nc1nc2c(s1)Cc1cc(-c3ccccc3F)ccc1-2`: over 10 µM, 3.6%, 0%, 4.9% and 13.2%.
With `Nc1nc2c(s1)Cc1cc(-c3ccc(C(F)(F)F)cc3)ccc1-2`, in assay [1], the EC50 was over 10 µM. Also, the Alloste ic enhan er (AE) in assay [2] was 0%; in assay [3], 0%; in assay [4] it was 8.9%. Besides, the Inhibition in assay [5] was over 10%.
Turning to `Cc1cc(C)cc(-c2ccc3c(c2)Cc2sc(N)nc2-3)c1`, in assay [1], the concentration giving a half-maximal response (EC50) is over 10 µM. For the same compound, the Alloste ic enhan er (AE) was determined as 0% in assay [2], 0% in assay [3] and 10.5% in assay [4]. The compound further returned an Inhibition in assay [5] of over 8.7%.
Consider `Cc1ccccc1-c1ccc2c(c1)Cc1sc(N)nc1-2`, for which, in assay [1], the 50% effective concentration (EC50) is over 10 µM. Also, the Alloste ic enhan er (AE) in assay [2] is 0%; in assay [3], 0%; in assay [4] it was 36.6%. For the same compound, the Inhibition in assay [5] turned out to be 34.4%.
On to `Nc1nc2c(s1)Cc1cc(-c3cccc(C(F)(F)F)c3)ccc1-2`, for which the EC50 in assay [1] is over 10 µM. In addition, the Alloste ic enhan er (AE) in assay [2] turned out to be 0%; in assay [3], 0%; in assay [4], 15.8%. In assay [5], this compound registered an Inhibition of over 10%.
In the case of `Nc1nc2c(s1)Cc1cc(-c3ccc4ccccc4c3)ccc1-2`, the EC50 in assay [1] is over 10 µM. In addition, the Alloste ic enhan er (AE) is 4.5% in assay [2], 0% in assay [3] and 38.6% in assay [4]. In addition, the Inhibition in assay [5] is over 4.2%.
`Nc1nc2c(s1)Cc1cc(-c3ccsc3)ccc1-2`: the Alloste ic enhan er (AE) in assay [2] was 3.8%; in assay [3], 0%; in assay [4] it was 68.8%.
